Screening data as filed in PubChem BioAssay.
D1 mod – D1 dopamine receptor (human) allosteric modulation | P21728 | HEK293 D1, CRE-luciferase, dopamine EC30 potentiation; actives deviate in either direction | B-score at 10 µM | actives 5.9% (n = 58,000) | AID 641;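 active = luminescence count or its row- and column-corrected plate score outside the 99.7% band of the plate's sample wells, on either side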
BAP1 block – inhibitors of human BAP1 deubiquitinase; actives 0.48% (n = 72,000); calls only at 20 µM; recombinant BAP1, Ub-AMC hydrolysis fluorescence kinetic; active compounds read low;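 active = activity remaining at or below 50% of control, provided the compound also passes the data quality filters; inactive = the rest, including low values that fail the filters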
Target sequence (Q92560 whole entry, looked up): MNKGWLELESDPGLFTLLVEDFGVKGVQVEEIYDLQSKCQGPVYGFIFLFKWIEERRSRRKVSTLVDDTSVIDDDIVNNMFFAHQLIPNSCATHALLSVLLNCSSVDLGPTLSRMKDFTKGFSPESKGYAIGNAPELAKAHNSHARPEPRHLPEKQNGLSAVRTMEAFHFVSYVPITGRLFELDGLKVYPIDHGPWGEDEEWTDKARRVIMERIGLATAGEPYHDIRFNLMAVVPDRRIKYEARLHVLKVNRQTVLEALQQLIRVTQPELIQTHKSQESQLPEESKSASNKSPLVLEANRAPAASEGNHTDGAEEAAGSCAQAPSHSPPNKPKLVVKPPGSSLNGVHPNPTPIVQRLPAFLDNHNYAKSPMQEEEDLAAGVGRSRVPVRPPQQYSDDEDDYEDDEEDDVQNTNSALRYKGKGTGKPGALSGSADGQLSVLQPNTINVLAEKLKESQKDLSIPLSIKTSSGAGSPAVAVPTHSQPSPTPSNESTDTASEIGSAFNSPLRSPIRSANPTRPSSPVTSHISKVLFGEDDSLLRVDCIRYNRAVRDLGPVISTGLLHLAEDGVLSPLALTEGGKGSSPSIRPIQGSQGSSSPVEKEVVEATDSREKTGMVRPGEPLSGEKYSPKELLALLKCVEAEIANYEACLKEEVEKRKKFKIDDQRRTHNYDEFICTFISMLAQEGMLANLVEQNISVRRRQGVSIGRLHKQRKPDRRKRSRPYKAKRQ
M1 agonist – agonists of M1 muscarinic receptor; CHO-M1 cells, Fluo-4 calcium fluorescence, agonist mode; active compounds read high; B-score at 10 µM; actives 3% (n = 64,000); AID 626;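 active = fluorescence rise, raw or as B-score row- and column-corrected plate score, outside the 99.7% band of its plate's samples, either direction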
HEK293 NFkB inh – inhibitors of the PMA/ionomycin-induced NF-kB reporter in HEK293 cells; HEK-293 NF-kB luciferase reporter, luminescence; inhibition, % at 3 µM; actives 0.21% (n = 62,000);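 active = inhibition above the mean of all tested compounds plus 3 SD, cut at about 40% in these data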
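System: NF-kB luciferase reporter HEK-293 cells | Replication: Single test | Control set: DMSO vs reference inhibitor | Evaluation: % inhibition | Schedule: 1 h pretreatment, 16 h stimulation, 37 °C | Probe or stimulus: PMA with ionomycin | Compound dosing: One dose, 3 µM | Detection: Luciferase luminescence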
M1 antag – M1 muscarinic receptor (rat) antagonism; P08482; CHO-M1 cells, Fluo-4 calcium, ACh EC80 antagonist mode; active compounds read low; B-score at 10 µM; actives 3.4% (n = 64,000); AID 628;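 active = calcium fluorescence response, raw or row-and-column corrected B-score, differing from the plate sample mean either way at a set confidence level, mostly lower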
DAT uptake mod – changed human dopamine transporter uptake under cocaine IC80 | AID 449768 | LLC-PK1 hDAT cells, [14C]-dopamine uptake with cocaine IC80; actives deviate in either direction | actives 1.3% (n = 110,000) | B-score at 10 µM | Q01959;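 active = Z score or B-score, a plate-position-corrected score, falls beyond the plate's 99.7% confidence bounds, in either direction; inactive = both scores lie inside the 99.7% bounds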
M1 agonist conf – confirmation of rat M1 muscarinic receptor agonists. actives 19% (n = 1,700). fluorescence change (max-min) at 10 µM. CHO-M1 cells, Fluo-4 calcium fluorescence, agonist mode; actives lie on both sides. shares compounds with M1 agonist;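 active = fluorescence change differs from the solvent-only DMSO control mean at a set confidence level in both duplicate runs; inconclusive = differs from solvent-only control mean in just one of two runs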;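 also: an EC20 dose of acetylcholine follows compound addition during the same imaging run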
M4 ag counter – counter-screen for M1 agonists: activity at rat M4 receptor; shares compounds with M1 agonist; CHO M4/Gqi5 cells, Fluo-4 calcium fluorescence, agonist mode; actives lie on both sides; fluorescence change (max-min) at 10 µM; actives 9% (n = 1,700); AID 1741;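 active = fluorescence change differing from the plate's solvent-only control wells at 99.7% confidence in both duplicates, whether higher or lower; inconclusive = differs from solvent controls in only one of two duplicates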
Hits are given with their value; n = inactive; u = inconclusive; x = not tested or not shown. This is a sample that favours compounds with a hit; in the whole collection about 7.2% have one here.

SMILES	D1 mod	BAP1 block	M1 agonist	HEK293 NFkB inh	M1 antag	DAT uptake mod	M1 agonist conf	M4 ag counter
COc1cc(NC(=O)C(C(C)C)N2C(=O)c3ccccc3C2=O)c(OC)cc1Cl (centres undefined)	x	n	x	x	x	x	x	x
COc1ccccc1NC(=O)CN1CCN(CC(=O)Nc2cc(NC(C)=O)ccc2OC)CC1	n	n	3.73	n	n	n	u	n
CCn1c(SCC(=O)Nc2cc(C)ccc2C)nc2c(c1=O)SC(C)C2 (centres undefined)	n	n	1.3	n	n	n	n	u
COc1ccc(C2C=C(c3ccccc3)Nc3nc(CCCO)nn32)cc1 (centres undefined)	n	x	9.3	n	n	n	72	n
COc1ccc(OC)c2[nH]c(=O)c(CCNC(=O)c3cc4ccccc4o3)cc12	n	n	2.5	n	n	n	n	n
CC1(C)Cc2c(C#N)c(NCC3CCCO3)nc(-c3ccco3)c2CO1 (centres undefined)	x	n	n	x	n	n	x	x
O=C(CSc1nc(-c2ccco2)cc(C(F)(F)F)n1)Nc1ccc(C(=O)N2CCCCC2)cc1	x	n	6.69	n	n	n	u	u
CC(C)(C)NC(=O)CSc1nc2ccccc2n1-c1ccccc1	x	x	x	x	x	n	x	x
O=C(O)CCc1nc(-c2ccccc2)no1	n	n	n	n	n	n	x	x
C=CCn1cc(C(=O)NCCOC)c(=O)c2cc(S(=O)(=O)N(CC)CC)ccc21	n	n	n	n	n	n	x	x
CCOC(=O)C1CCCN(c2cc(C)nc3cc(-c4ccc(F)cc4)nn23)C1 (centres undefined)	n	n	30	n	-3.8	n	386	n
COc1ccc(-c2cc(C(F)(F)F)n3ncc(C(=O)NCC4CCCO4)c3n2)cc1OC (centres undefined)	n	n	41	n	n	n	u	n
COc1cccc(-c2ccc(-c3noc(-c4ccccc4F)n3)c(OC)n2)c1	n	n	15	n	n	n	n	n
O=C(CCC1CCCC1)Nc1ccc(S(=O)(=O)N2CCOCC2)cc1	x	n	x	x	x	x	x	x
C=C(C)c1cccc(C(C)(C)NC(=O)N2CCCCCC2)c1	x	n	x	x	x	x	x	x
Cn1c(=O)c2c(SCC(=O)c3ccccc3)nc(C3CC3)nc2n(C)c1=O	n	n	2.7	n	n	n	n	n
O=C(c1ccc(Cn2c(=O)[nH]c3ccccc3c2=O)cc1)N1CCN(c2ccccn2)CC1	n	n	3.8	n	n	n	n	n
CCN(CC)c1ccc2c(C)c(CN3CCOCC3)c(=O)oc2c1	n	x	7.1	n	-2.9	n	n	n
CCCCCCOc1ccc(NC(=O)c2cccs2)cc1	x	n	x	x	x	x	x	x
CCOC(=O)c1c(C)n(C)c2ccc(OCC(O)Cn3nc(C)cc3C)cc12 (centres undefined)	n	n	2.7	n	n	n	u	n
COc1ccccc1NC(=O)CN1CCC(n2c(C)nc3cc(F)ccc32)CC1	n	n	-2.59	n	n	n	u	n
Cc1ccc(NC(=O)CCSc2nnnn2-c2ccc3c(c2)OCO3)cc1C	n	n	-2.7	n	n	n	n	n
CCCCCCNc1c(C(=O)OCC)c(=O)[nH]c2ccccc12	n	n	5.4	n	n	n	n	n
CN1CC=C2C(C#N)=C(N)C(C#N)(C#N)[C@H](c3cccc(Cl)c3)C2C1 (some centres undefined)	n	n	53.5	x	n	n	173	n
C=CCOc1cccc(C2C(C(=O)c3ccc(C)o3)=C(O)C(=O)N2c2nccs2)c1 (centres undefined)	n	n	58	n	n	n	834	84
SMILES	D1 mod	BAP1 block	M1 agonist	HEK293 NFkB inh	M1 antag	DAT uptake mod	M1 agonist conf	M4 ag counter
Cc1ccc(-n2nc(-c3cccnc3)cc2C(=O)N2CCOCC2)c(C)c1	n	n	20	n	n	n	u	n
O=C(Nc1ccc(Cl)cc1)NC1CCCC1Cc1ccco1 (centres undefined)	n	n	4.8	n	-2.1	-5.7	u	n
CCn1c(=O)cc(SCC(=O)N2CCN(c3ccccn3)CC2)c2ccccc21	x	n	5.9	n	n	n	-29	n
O=C(C1=C(O)C(=O)N(CCN2CCOCC2)C1c1cccs1)c1cc2ccccc2o1 (centres undefined)	x	x	n	n	n	x	x	x
O=C1NC(c2cccc(F)c2)Nc2sc3c(c21)CCCC3 (centres undefined)	x	n	x	x	x	x	x	x
Cc1c(NS(=O)(=O)c2ccc3c(c2)n(C)c(=O)n3C)c(=O)n(-c2ccccc2)n1C	n	n	n	n	n	n	x	x
COc1ccc(C2C=C(c3cccs3)Nc3nc(CCCO)nn32)cc1 (centres undefined)	n	x	288	n	-18	n	2868	2408
COc1cc2[nH]c(=O)n(CCCC(=O)N3CC=C(c4ccccc4)CC3)c(=O)c2cc1OC	x	x	n	n	n	n	x	x
COCCOC(=O)C1=C(C)NC(=O)NC1c1ccc(OC(=O)c2ccco2)c(OC)c1 (centres undefined)	x	n	6.75	n	n	n	n	n
O=C(NCCCN1CCCC1=O)NC12CC3CC(CC(C3)C1)C2	n	n	5.7	n	n	n	n	n
CCn1c(CSc2nccn2C)nc2cc(C(=O)O)ccc21	n	n	7.2	n	n	n	n	n
O=c1c(O)c(-c2cc(O)c(O)c(O)c2)oc2cc(O)cc(O)c12	x	n	x	x	x	x	x	x
COc1ccc(CCNc2c(C)c(C)nc3ncnn23)cc1	n	n	3.3	46	-1.2	n	n	n
CCOc1ccc(Oc2cc(NC(=O)c3cc4n(n3)C(C(F)(F)F)CC(c3ccc5c(c3)OCO5)N4)cc([N+](=O)[O-])c2)cc1 (centres undefined)	x	n	x	x	x	x	x	x
Cc1cccc(N=c2oc3cc(O)ccc3cc2C(N)=O)c1	n	x	5.4	n	n	n	n	n
CCOC(=O)c1c(NC(=O)c2ccc(S(=O)(=O)N3CCc4ccccc4C3)cc2)sc2c1CCCCC2	x	n	x	x	x	x	x	x
COc1ccc(CN2CCN(S(=O)(=O)c3ccc(F)cc3)CC2)c(OC)c1OC	x	x	x	x	x	n	x	x
CCn1c(=O)[nH]c2cc(C(=O)N3CCN(c4ccccc4)CC3)ccc2c1=O	n	n	n	n	n	n	x	x
C1=CC2CC1CC2CN1CCN(c2ccccc2)CC1 (centres undefined)	-4.6	n	6.4	n	n	n	u	n
CCC1=C[C@H]2CN(C1)Cc1c([nH]c3ccccc13)[C@@](C(=O)OC)(c1cc3c(cc1OC)N(C)[C@H]1[C@@](O)(C(=O)OC)[C@H](OC(C)=O)[C@]4(CC)C=CCN5CC[C@]31[C@@H]54)C2	x	x	x	x	x	n	x	x
O=C(Oc1ccc(-c2cnc3ccccc3n2)cc1)c1ccc(Br)cc1	x	n	x	x	x	x	x	x
Cc1cc(C)c2nc(NC3=NCN(CCN4CCOCC4)CN3)nc(C)c2c1	n	n	n	n	n	x	x	x
